Data as given in ChEMBL document CHEMBL1122413, “Chloralanyl and propargylglycyl dipeptides. Suicide substrate containing antibacterials” (1983).
Values after ≈ are worked out from the molar mass of the structure shown.

system: Klebsiella pneumoniae; experiment: Minimum inhibitory concentration against Klebsiella pneumoniae; type: functional; conditions: not given
How it was run: (§1)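 Agar dilution on defined peptide susceptibility medium with peptide in serial twofold dilutions. Strains subcultured on blood or chocolate agar. Inoculum from overnight culture in liquid peptide medium, diluted to approx 1×10^7 cfu/mL, applied by Steers replicator. Plates incubated overnight at 37 °C. MIC taken as lowest concentration permitting fewer than ten colonies at 16–18 h.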

Compound | MIC [µg/mL]
C[C@H](N)C(=O)N[C@@H](C)C(=O)O.O=C(O)C(F)(F)F | > 100
C[C@@H](N)C(=O)N[C@H](CCl)C(=O)O.O=C(O)C(F)(F)F | > 100
C#CCC(NC(=O)[C@H](N)CCl)C(=O)O.O=C(O)C(F)(F)F (stereo not given in full) | > 100
N[C@@H](CCl)C(=O)N[C@@H](CCl)C(=O)O.O=C(O)C(F)(F)F | > 100
N[C@@H](CCl)C(=O)O | > 100

system: Escherichia coli; experiment: Minimum inhibitory concentration against Escherichia coli; type: functional; conditions: not given; how it was run: as §1

Compound | MIC [µg/mL]
C[C@H](N)C(=O)N[C@@H](C)C(=O)O.O=C(O)C(F)(F)F | > 100
C[C@@H](N)C(=O)N[C@H](CCl)C(=O)O.O=C(O)C(F)(F)F | > 100
C#CCC(NC(=O)[C@H](N)CCl)C(=O)O.O=C(O)C(F)(F)F (stereo not given in full) | > 100
N[C@@H](CCl)C(=O)N[C@@H](CCl)C(=O)O.O=C(O)C(F)(F)F | 1.56
N[C@@H](CCl)C(=O)O | > 100

system: Klebsiella aerogenes; experiment: Minimum inhibitory concentration against Enterobacter aerogenes; type: functional; conditions: not given; how it was run: as §1

Compound | MIC [µg/mL]
C[C@H](N)C(=O)N[C@@H](C)C(=O)O.O=C(O)C(F)(F)F | > 100
C[C@@H](N)C(=O)N[C@H](CCl)C(=O)O.O=C(O)C(F)(F)F | > 100
C#CCC(NC(=O)[C@H](N)CCl)C(=O)O.O=C(O)C(F)(F)F (stereo not given in full) | > 100
N[C@@H](CCl)C(=O)N[C@@H](CCl)C(=O)O.O=C(O)C(F)(F)F | 25
N[C@@H](CCl)C(=O)O | > 100

system: Streptococcus agalactiae; experiment: Minimum inhibitory concentration against Streptococcus agalactiae; type: functional; conditions: not given
How it was run: (§2)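 Agar dilution on defined peptide susceptibility medium with hemin (25 μg/mL), NAD (25 μg/mL) and Isovitalex (1%) added, peptide in serial twofold dilutions. Colonies from overnight chocolate or blood agar resuspended in liquid peptide medium to 10⁸ cfu/mL, applied by Steers replicator. Incubation overnight at 37 °C under 7% CO₂. MIC: lowest concentration giving fewer than ten colonies at 16–18 h.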

Compound | MIC [µg/mL]
C[C@H](N)C(=O)N[C@@H](C)C(=O)O.O=C(O)C(F)(F)F | > 100
C[C@@H](N)C(=O)N[C@H](CCl)C(=O)O.O=C(O)C(F)(F)F | > 100
C#CCC(NC(=O)[C@H](N)CCl)C(=O)O.O=C(O)C(F)(F)F (stereo not given in full) | > 100
N[C@@H](CCl)C(=O)N[C@@H](CCl)C(=O)O.O=C(O)C(F)(F)F | 0.39
N[C@@H](CCl)C(=O)O | 3.12 (≈ 25.3 µM)

system: Enterobacter cloacae; experiment: Minimum inhibitory concentration against Enterobacter cloacae; type: functional; conditions: not given; how it was run: as §1

Compound | MIC [µg/mL]
C[C@H](N)C(=O)N[C@@H](C)C(=O)O.O=C(O)C(F)(F)F | > 100
C[C@@H](N)C(=O)N[C@H](CCl)C(=O)O.O=C(O)C(F)(F)F | > 100
C#CCC(NC(=O)[C@H](N)CCl)C(=O)O.O=C(O)C(F)(F)F (stereo not given in full) | > 100
N[C@@H](CCl)C(=O)N[C@@H](CCl)C(=O)O.O=C(O)C(F)(F)F | 12.5
N[C@@H](CCl)C(=O)O | > 100

system: Morganella morganii; experiment: Minimum inhibitory concentration against Morganella morganii; type: functional; conditions: not given; how it was run: as §1

Compound | MIC [µg/mL]
C[C@H](N)C(=O)N[C@@H](C)C(=O)O.O=C(O)C(F)(F)F | > 100
C[C@@H](N)C(=O)N[C@H](CCl)C(=O)O.O=C(O)C(F)(F)F | > 100
C#CCC(NC(=O)[C@H](N)CCl)C(=O)O.O=C(O)C(F)(F)F (stereo not given in full) | > 100
N[C@@H](CCl)C(=O)N[C@@H](CCl)C(=O)O.O=C(O)C(F)(F)F | 50
N[C@@H](CCl)C(=O)O | > 100

system: Streptococcus pyogenes; experiment: Minimum inhibitory concentration against Streptococcus pyogenes; type: functional; conditions: not given; how it was run: as §2

Compound | MIC [µg/mL]
C[C@H](N)C(=O)N[C@@H](C)C(=O)O.O=C(O)C(F)(F)F | > 100
C[C@@H](N)C(=O)N[C@H](CCl)C(=O)O.O=C(O)C(F)(F)F | > 100
C#CCC(NC(=O)[C@H](N)CCl)C(=O)O.O=C(O)C(F)(F)F (stereo not given in full) | > 100
N[C@@H](CCl)C(=O)N[C@@H](CCl)C(=O)O.O=C(O)C(F)(F)F | 1.56
N[C@@H](CCl)C(=O)O | 3.12 (≈ 25.3 µM)

system: Serratia marcescens; experiment: Minimum inhibitory concentration against Serratia marcescens; type: functional; conditions: not given; how it was run: as §1

Compound | MIC [µg/mL]
C[C@H](N)C(=O)N[C@@H](C)C(=O)O.O=C(O)C(F)(F)F | > 100
C[C@@H](N)C(=O)N[C@H](CCl)C(=O)O.O=C(O)C(F)(F)F | > 100
C#CCC(NC(=O)[C@H](N)CCl)C(=O)O.O=C(O)C(F)(F)F (stereo not given in full) | > 100
N[C@@H](CCl)C(=O)N[C@@H](CCl)C(=O)O.O=C(O)C(F)(F)F | > 100
N[C@@H](CCl)C(=O)O | > 100

system: Staphylococcus epidermidis; experiment: Minimum inhibitory concentration against Staphylococcus epidermidis; type: functional; conditions: not given; how it was run: as §1

Compound | MIC [µg/mL]
C[C@H](N)C(=O)N[C@@H](C)C(=O)O.O=C(O)C(F)(F)F | > 100
C[C@@H](N)C(=O)N[C@H](CCl)C(=O)O.O=C(O)C(F)(F)F | > 100
C#CCC(NC(=O)[C@H](N)CCl)C(=O)O.O=C(O)C(F)(F)F (stereo not given in full) | > 100
N[C@@H](CCl)C(=O)N[C@@H](CCl)C(=O)O.O=C(O)C(F)(F)F | 0.05
N[C@@H](CCl)C(=O)O | 25 (≈ 202 µM)

system: Proteus mirabilis; experiment: Minimum inhibitory concentration against Proteus mirabilis; type: functional; conditions: not given; how it was run: as §1

Compound | MIC [µg/mL]
C[C@H](N)C(=O)N[C@@H](C)C(=O)O.O=C(O)C(F)(F)F | > 100
C[C@@H](N)C(=O)N[C@H](CCl)C(=O)O.O=C(O)C(F)(F)F | > 100
C#CCC(NC(=O)[C@H](N)CCl)C(=O)O.O=C(O)C(F)(F)F (stereo not given in full) | > 100
N[C@@H](CCl)C(=O)N[C@@H](CCl)C(=O)O.O=C(O)C(F)(F)F | 50
N[C@@H](CCl)C(=O)O | > 100

system: Staphylococcus aureus; experiment: Minimum inhibitory concentration against Staphylococcus aureus; type: functional; conditions: not given; how it was run: as §1

Compound | MIC [µg/mL]
C[C@H](N)C(=O)N[C@@H](C)C(=O)O.O=C(O)C(F)(F)F | > 100
C[C@@H](N)C(=O)N[C@H](CCl)C(=O)O.O=C(O)C(F)(F)F | > 100
C#CCC(NC(=O)[C@H](N)CCl)C(=O)O.O=C(O)C(F)(F)F (stereo not given in full) | > 100
N[C@@H](CCl)C(=O)N[C@@H](CCl)C(=O)O.O=C(O)C(F)(F)F | 0.05
N[C@@H](CCl)C(=O)O | 3.12 (≈ 25.3 µM)

system: Shigella flexneri; experiment: Minimum inhibitory concentration against Shigella flexneri; type: functional; conditions: not given; how it was run: as §1

Compound | MIC [µg/mL]
C[C@H](N)C(=O)N[C@@H](C)C(=O)O.O=C(O)C(F)(F)F | > 100
C[C@@H](N)C(=O)N[C@H](CCl)C(=O)O.O=C(O)C(F)(F)F | > 100
C#CCC(NC(=O)[C@H](N)CCl)C(=O)O.O=C(O)C(F)(F)F (stereo not given in full) | > 100
N[C@@H](CCl)C(=O)N[C@@H](CCl)C(=O)O.O=C(O)C(F)(F)F | 12.5
N[C@@H](CCl)C(=O)O | > 100

system: Haemophilus influenzae; experiment: Minimum inhibitory concentration against Hemophilus influenzae; type: functional; conditions: not given; how it was run: as §2

Compound | MIC [µg/mL]
C[C@H](N)C(=O)N[C@@H](C)C(=O)O.O=C(O)C(F)(F)F | > 100
C[C@@H](N)C(=O)N[C@H](CCl)C(=O)O.O=C(O)C(F)(F)F | > 100
C#CCC(NC(=O)[C@H](N)CCl)C(=O)O.O=C(O)C(F)(F)F (stereo not given in full) | > 100
N[C@@H](CCl)C(=O)N[C@@H](CCl)C(=O)O.O=C(O)C(F)(F)F | 1.56
N[C@@H](CCl)C(=O)O | > 100

system: Enterococcus faecalis; experiment: Minimum inhibitory concentration against Streptococcus faecalis; type: functional; conditions: not given; how it was run: as §1

Compound | MIC [µg/mL]
C[C@H](N)C(=O)N[C@@H](C)C(=O)O.O=C(O)C(F)(F)F | > 100
C[C@@H](N)C(=O)N[C@H](CCl)C(=O)O.O=C(O)C(F)(F)F | > 100
C#CCC(NC(=O)[C@H](N)CCl)C(=O)O.O=C(O)C(F)(F)F (stereo not given in full) | > 100
N[C@@H](CCl)C(=O)N[C@@H](CCl)C(=O)O.O=C(O)C(F)(F)F | 3.12
N[C@@H](CCl)C(=O)O | > 100

system: Salmonella typhimurium; experiment: Minimum inhibitory concentration against Salmonella Typhimurium; conditions: not given

Compound | MIC [µg/mL]
C[C@H](N)C(=O)N[C@@H](C)C(=O)O.O=C(O)C(F)(F)F | > 100

system: Salmonella typhimurium; experiment: Minimum inhibitory concentration against Salmonella Typhimurium; type: functional, Salmonella enterica subsp. enterica serovar Typhimurium; conditions: Salmonella enterica; how it was run: as §1

Compound | MIC [µg/mL]
C[C@@H](N)C(=O)N[C@H](CCl)C(=O)O.O=C(O)C(F)(F)F | > 100
C#CCC(NC(=O)[C@H](N)CCl)C(=O)O.O=C(O)C(F)(F)F (stereo not given in full) | > 100
N[C@@H](CCl)C(=O)N[C@@H](CCl)C(=O)O.O=C(O)C(F)(F)F | > 100
N[C@@H](CCl)C(=O)O | > 100

system: Pseudomonas aeruginosa; experiment: Minimum inhibitory concentration against Pseudomonas aeruginosa; type: functional; conditions: not given; how it was run: as §1

Compound | MIC [µg/mL]
C[C@H](N)C(=O)N[C@@H](C)C(=O)O.O=C(O)C(F)(F)F | > 100
C[C@@H](N)C(=O)N[C@H](CCl)C(=O)O.O=C(O)C(F)(F)F | > 100
C#CCC(NC(=O)[C@H](N)CCl)C(=O)O.O=C(O)C(F)(F)F (stereo not given in full) | > 100
N[C@@H](CCl)C(=O)N[C@@H](CCl)C(=O)O.O=C(O)C(F)(F)F | > 100
N[C@@H](CCl)C(=O)O | > 100
